Measured values gathered from unrelated publications.
Cell line: Vero
Read-out: cell growth or viability

Oc1ccc(C2CC(c3ccc(Nc4nnc(-c5ccc(Cl)cc5)c5ccccc45)cc3)=NN2)cc1 (stereo not shown)
IC50: 4.35 µM

CNC(=O)c1ccc(NC(=O)Cn2c(=O)c3cc(I)ccc3n(Cc3ccccc3)c2=O)cc1
IC50: 46.9 µM

COc1ccc(C2CC(c3ccc(Nc4nnc(-c5ccc(Cl)cc5)c5ccccc45)cc3)=NN2)cc1 (stereo not shown)
IC50: 3.22 µM

CN(C)C/C=C/C(=O)Nc1cc2c(Nc3ccc(F)c(Cl)c3)ncnc2cc1O[C@H]1CCOC1
IC50 (MTT; 72 h): 110 µM

Cc1nnc(-c2ccc(NC(=O)Cn3c(=O)c4cc(I)ccc4n(Cc4ccccc4)c3=O)cc2)o1
IC50: 46.1 µM

C=CC(=O)Nc1cc(Nc2nccc(-c3cn(C)c4ccccc34)n2)c(OC)cc1N(C)CCN(C)C
IC50 (MTT; 72 h): 181 µM

CS(=O)(=O)CCNCc1ccc(-c2ccc3ncnc(Nc4ccc(OCc5cccc(F)c5)c(Cl)c4)c3c2)o1
IC50 (MTT): 17.5 µM

Cc1ncc(CN2CCc3ccccc3C2)c2cc(C(=O)c3ccc4c(c3)OCCO4)oc12
IC50 (MTT; 72 h): 181 µM

S=c1nc(-c2ccc(Nc3nnc(-c4ccc(Cl)cc4)c4ccccc34)cc2)cc(-c2ccc(Cl)cc2)[nH]1
IC50: 3.15 µM

COc1ccc(NC(=O)C2=C(C)NC(C)=C(C(=O)Nc3cc(OC)c(Cl)cc3OC)C2c2ccc(O)cc2)c(OC)c1 (stereo not shown)
IC50 (MTT): 60.2 µM

NNC(=O)c1ccc(NC(=O)Cn2c(=O)c3cc(I)ccc3n(Cc3ccccc3)c2=O)cc1
IC50: 52.1 µM

Clc1ccc(-c2nnc(Nc3ccc(C4=NNC(c5ccc(Cl)cc5)C4)cc3)c3ccccc23)cc1 (stereo not shown)
IC50: 4.25 µM

Cc1ccc2c(-c3cc4c(CNCc5cccnc5)cnc(C)c4o3)cc(=O)oc2c1C
IC50 (MTT; 72 h): 98.5 µM

COc1cc(NC(=O)C2=C(C)NC(C)=C(C(=O)Nc3cc(OC)c(Cl)cc3OC)C2c2ccc(Cl)cc2)c(OC)cc1Cl
IC50 (MTT): 27.4 µM

O=c1nc(-c2ccc(Nc3nnc(-c4ccc(Cl)cc4)c4ccccc34)cc2)cc(-c2ccc(Cl)cc2)[nH]1
IC50: 3 µM

COc1cc(NC(=O)C2=C(C)NC(C)=C(C(=O)Nc3cc(OC)c(Cl)cc3OC)C2c2ccco2)c(OC)cc1Cl
IC50 (MTT): 69.8 µM

OC(Cn1cncn1)(Cn1cncn1)c1ccc(F)cc1F
IC50 (MTT; 24 h): 173 µM

COc1cc(NC(=O)C2=C(C)NC(C)=C(C(=O)Nc3cc(OC)c(Cl)cc3OC)C2c2ccccc2)c(OC)cc1Cl
IC50 (MTT): 42.2 µM

O=C(Cn1c(=O)c2cc(I)ccc2n(Cc2ccccc2)c1=O)Nc1ccc(-c2nnc(S)o2)cc1
IC50: 43.8 µM
